Laboratory results reported in article PMC4085138 (Chemistry and physics of lipids, 2013).
Counter-ions that a name gives are not always drawn.

T1: granuphilin C2A domain (Homo sapiens, UniProt Q96C24)
T1 sequence (Q96C24 352-488): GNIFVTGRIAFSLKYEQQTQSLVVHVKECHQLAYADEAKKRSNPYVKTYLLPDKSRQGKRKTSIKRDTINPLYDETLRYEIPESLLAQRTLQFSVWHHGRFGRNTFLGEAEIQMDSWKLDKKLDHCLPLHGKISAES

B1: C2A: human granuphilin C2A domain (Gly352 – Ser488) with C-terminal His6 tag, expressed in E. coli (protein, UniProt Q96C24 352-488, looked up, fragment)
chain: T1 sequence (Q96C24 352-488)
modifications: C2A domain C-terminal His6 tag

What was measured:
granuphilin C2A domain [1] = molecular target: T1, granuphilin C2A domain; test: Intrinsic Trp fluorescence titration of IP6 or IP3 into free C2A domain; format: binding
granuphilin C2A domain [2] = molecular target: T1, granuphilin C2A domain; test: Qualitative reversal of protein-to-membrane FRET by IP6; format: binding; conditions: 8 mM IP6, all lipid compositions tested
Method in brief: (§1)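 Emission spectra recorded at 25 °C (excitation 284 nm) of vesicles bearing dansyl-PE acceptor (125 μM total accessible lipid) in KCl/NaCl/MgCl2/HEPES pH 7.4 buffer with 100 μM EDTA or 1 mM CaCl2. […] Each addition followed by 40 s stirred equilibration. Dansyl emission near 510 nm read; spectra dilution-corrected.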

granuphilin C2B domain [3] = molecular target: T2, granuphilin C2B domain (Homo sapiens, UniProt Q96C24); test: FRET competition binding assay: IP6 titrated into vesicle-bound C2B
Method in brief: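 Human C2B domain (Glu487–Leu671, E. coli-expressed, freed from GST by thrombin) at 1 μM, premixed with liposomes (125 μM total accessible lipid) in 140 mM KCl, […], 0.5 mM MgCl2, 25 mM HEPES pH 7.4 with 100 μM EDTA, 25 °C. IP6 titrated; acceptor emission at 520 nm (excitation 284 nm, 10-s average), dilution-corrected, lipid-only blank subtracted.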

granuphilin C2B domain [4] = molecular target: T2, granuphilin C2B domain; test: Qualitative reversal of protein-to-membrane FRET by IP6; format: binding; conditions: 8 mM IP6, all lipid compositions tested
Method in brief: as §1

granuphilin C2A domain [5] = molecular target: T1, granuphilin C2A domain; test: FRET competition binding assay: IP6 titrated into vesicle-bound C2A; conditions: 125 μM accessible lipid, 1 μM C2A
granuphilin C2A domain [6] = molecular target: T1, granuphilin C2A domain; test: Membrane dissociation kinetics on rapid addition of high IP6; format: binding; conditions: 8 mM IP6 rapidly added; biexponential
[7] = Qualitative protein-to-membrane FRET; format: binding; conditions: 1 μM domain, 125 μM total accessible lipid
Method in brief: as §1

[8] = Qualitative protein-to-membrane FRET; format: binding; conditions: PS and PI replaced with PG; 1 μM domain
Method in brief: as §1

[9] = Stopped-flow FRET association and dissociation kinetics; format: binding; conditions: 0.3 μM protein, 75 μM total accessible lipid
Method in brief: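 Stopped-flow measurements at 25 °C in assay buffer with 100 μM EDTA; excitation 284 nm, dansyl emission through a 475-nm longpass filter, first 1 ms discarded. For association, 0.3 μM domain was mixed with liposomes (75 μM total accessible lipid, after mixing), and a single-exponential fit gave kobs. For dissociation, pre-bound complexes were mixed with equal volume of 4-fold excess unlabeled vesicles, and an exponential decay fit gave koff. kon was derived from kobs and koff; ≥3 replicates.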

[10] = Qualitative protein-to-membrane FRET; format: binding; conditions: 1 μM domain, 125 μM total accessible lipid; remark: listed apart in the source
Method in brief: as §1

[11] = Qualitative protein-to-membrane FRET; format: binding; conditions: 1 μM domain, 125 μM total accessible lipid; remark: listed apart in the source
Method in brief: as §1

[12] = Stopped-flow FRET association and dissociation kinetics; format: binding; conditions: 0.3 μM protein, 75 μM total accessible lipid; remark: listed apart in the source
Method in brief: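 Association run by stopped-flow at 25 °C in assay buffer with 100 μM EDTA: 0.3 μM domain rapidly mixed with liposomes (75 μM total accessible lipid, after mixing). Excitation 284 nm, dansyl emission through a 475-nm longpass filter, data within 1 ms dead time discarded. Single-exponential fit gives kobs; traces averaged over 9–12 mixing events, ≥3 replicates.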

| fold less tight binding of IP3 than IP6 to C2A (granuphilin C2A domain [1]) | Molecule | Ki (granuphilin C2A domain [1]) [µM] | reversal of protein-to-membrane FRET (dansyl emission at 512 nm) (granuphilin C2A domain [2]) | IC50 (granuphilin C2B domain [3]) [µM] | Ki (granuphilin C2B domain [3]) [nM] | reversal of protein-to-membrane FRET (dansyl emission at 512 nm) (granuphilin C2B domain [4]) | IC50 (granuphilin C2A domain [5]; PC/PG/dPE vesicles) [µM] | IC50 (granuphilin C2A domain [5]; PC/PI/dPE vesicles) [µM] | IC50 (granuphilin C2A domain [5]; PC/PS/dPE vesicles) [µM] | IC50 (granuphilin C2A domain [5]; PM(+)PIP2 vesicles, 100 μM EDTA) [µM] | IC50 (granuphilin C2A domain [5]; PM(+)PIP3 vesicles) [µM] | IC50 (granuphilin C2A domain [5]; PM(−)PIPx vesicles) [µM] | fold faster dissociation kinetics than by approach to equilibrium method (granuphilin C2A domain [6]) | protein-to-membrane FRET (dPE emission) on protein addition [7] | protein-to-membrane FRET (dPE emission) on protein addition [8] | kobs for association [9] [s⁻¹] | protein-to-membrane FRET (dPE emission) on protein addition [10] | protein-to-membrane FRET (dPE emission) on protein addition [11] | kobs for association [12] [s⁻¹] |
| --- | --- | --- | --- | --- | --- | --- | --- | --- | --- | --- | --- | --- | --- | --- | --- | --- | --- | --- | --- |
| ~ 40 fold | O=P(O)(O)O[C@@H]1[C@H](O)[C@H](O)[C@@H](OP(=O)(O)O)[C@H](OP(=O)(O)O)[C@H]1O [IP3, D-myo-inositol-1,4,5-triphosphate tripotassium salt] | 80 ± 30 | – | – | – | – | – | – | – | – | – | – | – | – | – | – | – | – | – |
| – | O=P(O)(O)O[C@H]1[C@H](OP(=O)(O)O)[C@@H](OP(=O)(O)O)[C@H](OP(=O)(O)O)[C@@H](OP(=O)(O)O)[C@H]1OP(=O)(O)O [IP6, D-myo-inositol 1,2,3,4,5,6,-hexakisphosphate dodecasodium salt] | 1.8 ± 0.1 | completely reversed | 21 ± 3 | 1900 ± 500 | completely reversed | 11 ± 1 | 5 ± 1 | 10 ± 1 | 1600 ± 200 | 1100 ± 100 | 37 ± 6 | ~ 100 fold | – | – | – | – | – | – |
| – | B1 | – | – | – | – | – | – | – | – | – | – | – | – | increase in dPE emission | Binding was restored | 150 ± 20 | FRET was observed | increase in dPE emission | 190 ± 30 |
